Measured values reported in ChEMBL document CHEMBL2176931, “Plakilactones from the marine sponge Plakinastrella mamillaris. Discovery of a new class of marine ligands of peroxisome proliferator-activated receptor γ” (J Med Chem, 2012).
Activity calls are given as the source filed them. No cut-off for these calls is given here.

Columns and labels:
[1] = biological target: T1, Peroxisome proliferator-activated receptor gamma (Homo sapiens) (UniProt P37231); assay: Covalent binding affinity to N-terminal His6-tagged PPARgamma ligand binding domain (195 to 477 amino acid residues) at 20 uM after 60 to 180 mins by RP-LC-MS analysis
T1 sequence (whole entry): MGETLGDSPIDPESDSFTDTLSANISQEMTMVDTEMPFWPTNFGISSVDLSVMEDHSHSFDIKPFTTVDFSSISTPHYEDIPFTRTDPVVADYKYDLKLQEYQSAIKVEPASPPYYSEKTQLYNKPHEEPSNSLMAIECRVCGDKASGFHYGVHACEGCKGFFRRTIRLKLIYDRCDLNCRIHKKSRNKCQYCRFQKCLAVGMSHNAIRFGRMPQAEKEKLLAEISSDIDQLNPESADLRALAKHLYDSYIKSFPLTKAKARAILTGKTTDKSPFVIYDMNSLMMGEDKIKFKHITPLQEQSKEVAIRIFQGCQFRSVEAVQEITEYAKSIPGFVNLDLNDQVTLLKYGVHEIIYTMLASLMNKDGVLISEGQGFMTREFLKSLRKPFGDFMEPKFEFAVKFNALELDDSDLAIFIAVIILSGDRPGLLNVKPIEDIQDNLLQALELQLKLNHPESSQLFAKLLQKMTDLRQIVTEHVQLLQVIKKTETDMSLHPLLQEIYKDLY
Outline: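 PPARγ-LBD (1 μM) incubated with compound (20 μM) in PBS pH 7.5 at 37 °C for 60 and 180 min; aliquots analysed by RP-LC-MS on C4 column, 20–70% aqueous acetonitrile gradient with 0.05% TFA/1% formic acid over 25 min, spectra m/z 1500–3000.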

[2] = biological target: T1, Peroxisome proliferator-activated receptor gamma (Homo sapiens); assay: Transactivation of GAL4-fused PPARgamma ligand binding domain transfected in human HepG2 cells at 10 uM after 18 hrs by luciferase reporter gene assay; format: cell-based
[3] = biological target: T2, Peroxisome proliferator-activated receptor alpha (Homo sapiens) (UniProt Q07869); assay: Transactivation of GAL4-fused PPARalpha ligand binding domain transfected in human HepG2 cells at 10 uM after 18 hrs by luciferase reporter gene assay; format: cell-based
T2 sequence (whole entry): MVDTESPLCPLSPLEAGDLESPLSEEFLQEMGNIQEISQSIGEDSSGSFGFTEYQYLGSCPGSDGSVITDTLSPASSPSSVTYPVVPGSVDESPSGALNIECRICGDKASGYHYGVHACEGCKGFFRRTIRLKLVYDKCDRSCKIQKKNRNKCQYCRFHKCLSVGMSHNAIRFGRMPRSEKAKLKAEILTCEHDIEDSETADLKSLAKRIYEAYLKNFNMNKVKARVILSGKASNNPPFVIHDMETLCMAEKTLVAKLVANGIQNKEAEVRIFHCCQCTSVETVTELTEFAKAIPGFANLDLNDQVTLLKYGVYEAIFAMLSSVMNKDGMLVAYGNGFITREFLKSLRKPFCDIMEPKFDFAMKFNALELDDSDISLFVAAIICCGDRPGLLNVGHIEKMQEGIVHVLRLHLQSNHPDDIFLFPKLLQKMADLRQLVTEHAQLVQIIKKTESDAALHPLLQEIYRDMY

[4] = biological target: T3, Peroxisome proliferator-activated receptor delta (Homo sapiens) (UniProt Q03181); assay: Transactivation of GAL4-fused PPARbeta ligand binding domain transfected in human HepG2 cells at 10 uM after 18 hrs by luciferase reporter gene assay; format: cell-based
T3 sequence (whole entry): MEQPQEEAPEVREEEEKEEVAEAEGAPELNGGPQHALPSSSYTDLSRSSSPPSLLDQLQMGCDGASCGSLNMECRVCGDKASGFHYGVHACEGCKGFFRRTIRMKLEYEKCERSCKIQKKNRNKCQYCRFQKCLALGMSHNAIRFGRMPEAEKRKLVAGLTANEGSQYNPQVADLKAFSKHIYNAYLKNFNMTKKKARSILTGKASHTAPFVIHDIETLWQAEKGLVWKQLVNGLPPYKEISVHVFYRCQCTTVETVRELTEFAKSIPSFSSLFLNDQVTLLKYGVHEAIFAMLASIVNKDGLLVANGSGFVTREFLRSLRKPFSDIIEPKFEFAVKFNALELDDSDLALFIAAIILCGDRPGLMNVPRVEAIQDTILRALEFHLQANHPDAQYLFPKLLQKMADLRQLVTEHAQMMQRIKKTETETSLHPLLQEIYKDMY

[5] = biological target: T1, Peroxisome proliferator-activated receptor gamma (Homo sapiens); assay: Transactivation of PPARgamma in human HepG2 cells assessed as induction of SCD1 mRNA expression at 10 uM after 18 hrs by RT-PCR analysis relative to untreated control; format: cell-based
Outline: (§1)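 Serum-starved HepG2 cells (E-MEM, 10% FBS at maintenance, 37 °C) treated 18 h with 10 μM compound; total RNA by TRIzol, DNase I, random-primed RT; SYBR Green qPCR, 40 cycles; normalized to GAPDH, relative to untreated cells set to 1; triplicate, experiment repeated twice.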

[6] = biological target: T1, Peroxisome proliferator-activated receptor gamma (Homo sapiens); assay: Transactivation of PPARgamma in human HepG2 cells assessed as induction of PEPCK mRNA expression at 10 uM after 18 hrs by RT-PCR analysis relative to untreated control; format: cell-based; outline: as §1
[7] = biological target: T1, Peroxisome proliferator-activated receptor gamma (Homo sapiens); assay: Transactivation of PPARgamma in human THP1 cells assessed as decrease in LPS-induced IL6 mRNA expression at 10 uM preincubated for 3 hrs prior to LPS challenge measured after 18 hrs by RT-PCR analysis relative to untreated control; format: cell-based; conditions: THP-1
Outline: (§2)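 Serum-starved THP-1 cells pretreated 3 h with 10 μM compound (rosiglitazone 100 nM reference), then LPS 1 μg/mL for 18 h; total RNA SYBR Green real-time PCR, GAPDH-normalized, expressed relative to untreated cells set to 1; triplicate, repeated twice.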

[8] = biological target: T1, Peroxisome proliferator-activated receptor gamma (Homo sapiens); assay: Transactivation of PPARgamma in human HepG2 cells assessed as induction of CD36 mRNA expression at 10 uM after 18 hrs by RT-PCR analysis relative to untreated control; format: cell-based; outline: as §1
[9] = biological target: T4, Peroxisome proliferator-activated receptor gamma (Homo sapiens, UniProt P37231); assay: (§3) Transactivation of GAL4-fused PPARgamma ligand binding domain transfected in human HepG2 cells by luciferase reporter gene assay; format: cell-based
T4 sequence (P37231 whole entry): T1 sequence (whole entry)
Outline: (§4)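 GAL4–PPARγ LBD luciferase transactivation in HepG2 cells; concentration–response at 1, 10 and 50 μM (rosiglitazone 10, 100, 500 nM); luciferase measured in cell extracts; relative EC50 estimated from curves; mean ± SE of three experiments.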

[10] = biological target: T1, Peroxisome proliferator-activated receptor gamma (Homo sapiens); assay: as §3; format: cell-based; outline: as §4
[11] = biological target: T1, Peroxisome proliferator-activated receptor gamma (Homo sapiens); assay: Transactivation of PPARgamma in human THP1 cells assessed as decrease in LPS-induced MCP1 mRNA expression at 10 uM preincubated for 3 hrs prior to LPS challenge measured after 18 hrs by RT-PCR analysis relative to untreated control; format: cell-based; conditions: THP-1; outline: as §2
[12] = biological target: T1, Peroxisome proliferator-activated receptor gamma (Homo sapiens); assay: Antagonist activity at GAL4-fused PPARgamma ligand binding domain transfected in human HepG2 cells assessed as decrease in rosiglitazone-induced transactivation at 50 uM after 18 hrs by luciferase reporter gene assay; format: cell-based
[13] = biological target: T1, Peroxisome proliferator-activated receptor gamma (Homo sapiens); assay: Covalent binding affinity to N-terminal His6-tagged PPARgamma ligand binding domain (195 to 477 amino acid residues) by MALDI-MS and MALDI-MS/MS method
Outline: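 Protein–ligand adduct digested with trypsin (E:S 1:100, 1 h, 37 °C), desalted on C18 ZIP-TIP, analysed by MALDI-MS in reflectron positive mode with α-cyano-4-hydroxycinnamic acid matrix, m/z 700–5000; peptide numbering per full-length PPARγ.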

Activity [2]	Activity [3]	Activity [4]	SMILES	also measured
inactive			CCC1=C[C@@](CC)(C[C@@H](CC)CCC(C)=O)O/C1=C\C(=O)OC	Activity [1]: inactive
	inactive	inactive	CCC1=C[C@@](CC)(C/C(=C/[C@@H](O)CC)CC)O/C1=C\C(=O)OC	
Active	inactive	inactive	CCC1=C[C@@](CC)(C[C@H](/C=C/[C@H](C)O)CC)O/C1=C\C(=O)OC	Activity [5]: Active; Activity [6]: Active; Activity [7]: Active; Activity [8]: Active; EC50 [9]: 10 µM; Activity [10]: Dose-dependent effect; Activity [11]: Active
	inactive	inactive	CCC1=C[C@@](CC)(C/C(=C\[C@@H](O)CC)CC)OC1=O	
	inactive	inactive	CCCC[C@H](CC)C[C@]1(CC)C=C(CC)C(=O)O1	
inactive			CCC1=C[C@@](CC)(C[C@@H](CC)CCC(C)=O)OC1=O	Activity [1]: inactive
	inactive	inactive	CCC1=C[C@@](CC)(C/C(=C/[C@@H](O)CC)CC)OC1=O	
Active	inactive	inactive	CCC1=C[C@@](CC)(C[C@H](/C=C/C(C)=O)CC)OC1=O	Activity [5]: Active; Activity [6]: inactive; Activity [8]: Active; Activity [1]: Active; EC50 [9]: 2 µM; Activity [10]: Dose-dependent effect
	inactive	inactive	CC/C=C/[C@H](CC)C[C@]1(CC)C=C(CC)C(=O)O1	
	inactive	inactive	CC/C=C/[C@H](CC)C[C@]1(CC)C=C(CC)/C(=C/C(=O)OC)O1	Activity [12]: Active
	inactive	inactive	CCCC[C@H](CC)C[C@]1(CC)C=C(CC)/C(=C/C(=O)OC)O1	Activity [12]: Active
Active	inactive	inactive	CCC1=C[C@@](CC)(C[C@H](/C=C/C(C)=O)CC)O/C1=C\C(=O)OC	Activity [5]: Active; Activity [6]: Active; Activity [8]: inactive; Activity [1]: Active; EC50 [9]: 5 µM; Activity [10]: Dose-dependent effect; Activity [13]: Active
	inactive	inactive	CCC1=C[C@@](CC)(C/C(=C\[C@H](O)CC)CC)OC1=O	
	inactive	inactive	CCC1=C[C@@](CC)(C[C@H](/C=C/[C@@H](C)O)CC)OC1=O	

SMILES	Activity [2]	Activity [3]	Activity [4]	also measured
CC[C@@H]1C[C@@]2(CC)O/C(=C\C(=O)OC)[C@@]3(CC)OO[C@H]([C@@H](C)O)[C@@H]1[C@@H]23		inactive	inactive	
